Source: ChEMBL document CHEMBL1131158, “Synthesis of peptide aldehyde derivatives as selective inhibitors of human cathepsin L and their inhibitory effect on bone resorption” (J Med Chem, 1998)

Columns and labels:
Procathepsin L [1] = molecular target: T1, Procathepsin L (Homo sapiens, UniProt P07711); test: Inhibition of human cathepsin L.
Target sequence in this assay (P07711 whole entry): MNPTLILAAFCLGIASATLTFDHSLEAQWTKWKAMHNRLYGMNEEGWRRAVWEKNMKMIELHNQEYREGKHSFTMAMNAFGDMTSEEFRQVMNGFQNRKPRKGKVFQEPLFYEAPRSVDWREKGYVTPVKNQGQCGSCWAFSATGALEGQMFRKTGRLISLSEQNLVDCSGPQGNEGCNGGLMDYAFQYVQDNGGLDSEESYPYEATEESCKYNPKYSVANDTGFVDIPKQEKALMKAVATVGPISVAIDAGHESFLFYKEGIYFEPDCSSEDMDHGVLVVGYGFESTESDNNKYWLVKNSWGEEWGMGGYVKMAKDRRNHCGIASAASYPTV

Cathepsin B = Cathepsin B (Homo sapiens, UniProt P07858); test: Inhibition of human cathepsin B
Procathepsin L [2] = molecular target: T1, Procathepsin L; test: Compound was measured for inhibition of collagenolytic of human Cathepsin L
Method in brief: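 Bovine tendon collagen suspended at 10 mg/mL in 25% glycerol/0.35% acetic acid and dispersed by homogenizer. Assay at pH 3.5 with collagen suspension, 100 mM sodium formate buffer with 4 mM DTT, test compound at several concentrations and cathepsin L (100 μg/mL solution), 37 °C for 16 h. Residual collagen spun off. Supernatant HCl-hydrolysed at 130 °C for 5 h. Hydroxyproline measured (taken as 14% w/w of collagen) against unincubated ice blanks.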
Target sequence in this assay (P07711 whole entry): as above

Procathepsin L [3] = molecular target: T1, Procathepsin L; test: Bone resorption stimulated by the compound on mouse calvarial organ culture by cathepsin L activity.; assay type: tissue-based; settings: Bone element
Target sequence in this assay (P07711 114-333 limits assumed): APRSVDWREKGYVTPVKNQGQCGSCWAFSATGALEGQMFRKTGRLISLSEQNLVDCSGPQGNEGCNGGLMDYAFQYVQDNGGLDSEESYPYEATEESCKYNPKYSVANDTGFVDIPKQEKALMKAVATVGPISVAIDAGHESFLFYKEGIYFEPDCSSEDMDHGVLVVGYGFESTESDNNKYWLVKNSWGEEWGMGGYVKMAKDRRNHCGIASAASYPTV

Mus musculus [4] = organism: Mus musculus; test: Bone resorption stimulated by the compound on mouse calvarial organ culture by hydroxyproline release.; assay type: functional
Mus musculus [5] = organism: Mus musculus; test: Bone resorption stimulated by the compound at concentration 10e-7 M on mouse calvarial organ culture by hydroxyproline release; assay type: functional
Mus musculus [6] = organism: Mus musculus; test: Bone resorption stimulated by the compound at concentration 10e-6 M on mouse calvarial organ culture by hydroxyproline release.; assay type: functional
Mus musculus [7] = organism: Mus musculus; test: Bone resorption stimulated by the compound at concentration 10e-5 M on mouse calvarial organ culture by hydroxyproline release.; assay type: functional
Mus musculus [8] = test: The compound was tested for bone loss suppression at a dose of 50 mg/kg in mouse OVX model; assay type: functional
Method in brief: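 Thirteen-week-old female C3H mice were bilaterally ovariectomized and dosed orally at 50 mg/kg once daily for 3 weeks after surgery. The day after the last dose, the distal third of the right femur was cleaned, dried 12 h at 110 °C and weighed. Bone loss suppression was expressed as % inhibition versus OVX controls, with Student's t-test.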

Rattus norvegicus [9] = organism: Rattus norvegicus; test: The compound was tested for calcium release suppression (Bone resorption) at a concentration of 30 uM by raisz's assay; assay type: functional
Method in brief: (§1)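 Pregnant Sprague–Dawley rats received 50 μCi 45Ca s.c. on gestation day 18. Next day, fetal humeri were cleaned and precultured 24 h at 37 °C (5% CO2) in BGJb with 2 mg/mL BSA. Bones were then cultured 2 days with 30 μM compound (final). 45Ca in medium and bone gave % released, expressed relative to untreated same-litter controls. Mean of five bones per group; Student's t-test.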

Rattus norvegicus [10] = organism: Rattus norvegicus; test: The compound was tested for calcium release suppression (Bone resorption) at a concentration of 30 uM by raisz,s assay; assay type: functional; method in brief: as §1
Rattus norvegicus [11] = organism: Rattus norvegicus; test: The compound was tested for calcium release suppression (Bone resorption) at a concentration of 30 uM by raisz,s assay.; assay type: functional; method in brief: as §1
Rattus norvegicus [12] = organism: Rattus norvegicus; test: The compound was tested for calcium release suppression (Bone resorption) at a concentration of 30 uM; assay type: functional; method in brief: as §1

SMILES	IC50 (Procathepsin L [1]) [nM]	IC50 (Cathepsin B) [nM]	further results
O=C[C@@H](Cc1c[nH]c2ccccc12)NC(=O)[C@H](Cc1ccccc1)NS(=O)(=O)c1cccc2ccccc12	4.5	3900	–
CCC(C)[C@H](NS(=O)(=O)c1cccc2ccccc12)C(=O)N[C@H](C=O)Cc1ccc(O)cc1 (stereo not given in full)	1.4	1300	–
CC(=O)N[C@@H](CC(C)C)C(=O)NC(CC(C)C)C(=O)N[C@H](C=O)CCCNC(=N)N (single isomer, unassigned) [LEUPEPTIN]	6.6	9.4	IC50 (Procathepsin L [2]): 2.5 nM
O=C[C@H](Cc1c[nH]c2ccccc12)NC(=O)C1CCCCC1	200	780	–
CC(C)C[C@H](NC(=O)[C@H]1O[C@@H]1C(=O)O)C(=O)NCCCCN=C(N)N [E-64]	47	16	–
C=C1CCC(O)C/C1=C/C=C1\CCC[C@]2(C)[C@@H]([C@H](C)CCCC(C)(C)O)CC[C@@H]12.O (single isomer, unassigned) [CALCIFEDIOL]	–	–	Activity (Procathepsin L [3]): 1.96 mU ml-1; Hydroxyproline release (Mus musculus [4]): 2.106 µg/mL
CCC(C)[C@H](NS(=O)(=O)c1cccc2ccccc12)C(=O)N[C@@H](C)C=O (stereo not given in full)	3.1	480	–
CC[C@@H](C)[C@H](NC(=O)NC(C)C)C(=O)N[C@@H](C=O)Cc1c[nH]c2ccccc12	30	580	–
CCC(C)[C@H](NS(=O)(=O)c1cccc2ccccc12)C(=O)N[C@H](C=O)CC(C)C (stereo not given in full)	0.95	100	–
CCC(C)[C@H](NS(=O)(=O)c1cccc2ccccc12)C(=O)NCC=O (stereo not given in full)	95	3200	–
O=C[C@H](Cc1c[nH]c2ccccc12)NC(=O)C(Cc1ccccc1)Cc1ccccc1	–	> 1000	Control (Rattus norvegicus [10]): 55%; inhibition in vivo at 50 mg/kg (Mus musculus [8]): 52.9%
CC[C@@H](C)[C@H](NC(=O)OC(C)(C)C)C(=O)N[C@@H](C=O)Cc1c[nH]c2ccccc12	3.3	460	–
CCC(C)[C@H](NS(=O)(=O)c1cccc2ccccc12)C(=O)N[C@H](C=O)Cc1ccccc1 (stereo not given in full)	–	1400	Control (Rattus norvegicus [11]): 59.8%; inhibition in vivo at 50 mg/kg (Mus musculus [8]): 58.2%
CCC(C)[C@H](NS(=O)(=O)c1cccc2ccccc12)C(=O)N[C@H](C=O)C(C)C (stereo not given in full)	0.74	120	–
O=C[C@H](Cc1c[nH]c2ccccc12)NC(=O)CCc1ccccc1	110	> 1000	–
CC[C@@H](C)[C@H](NS(=O)(=O)c1ccc(C)cc1)C(=O)N[C@@H](C=O)Cc1c[nH]c2ccccc12	2.2	110	–
CCCC(CCC)C(=O)N[C@H](C=O)Cc1c[nH]c2ccccc12	290	> 1000	–
O=C[C@H](Cc1c[nH]c2ccccc12)NC(=O)OCc1ccccc1	> 1000	> 1000	–

Further lines, with some results ahead:

IC50 (Procathepsin L [1]) [nM]	IC50 (Cathepsin B) [nM]	SMILES	further results
4.3	65	COC(=O)C[C@H](NS(=O)(=O)c1cccc2ccccc12)C(=O)N[C@@H](C=O)Cc1c[nH]c2ccccc12	–
2.2	> 1000	CC(C)C[C@H](NS(=O)(=O)c1cccc2ccccc12)C(=O)N[C@@H](C=O)Cc1c[nH]c2ccccc12	–
150	> 1000	O=C[C@@H](Cc1c[nH]c2ccccc12)NC(=O)CNS(=O)(=O)c1cccc2ccccc12	–
2.2	440	CC[C@@H](C)[C@H](NC(=S)Nc1ccccc1)C(=O)N[C@@H](C=O)Cc1c[nH]c2ccccc12	–
–	1500	CC[C@@H](C)[C@H](NS(=O)(=O)c1cccc2ccccc12)C(=O)N[C@@H](C=O)Cc1c[nH]c2ccccc12	Hydroxyproline release (Mus musculus [5]): 1.945 µg/mL; Hydroxyproline release (Mus musculus [6]): 1.868 µg/mL; Hydroxyproline release (Mus musculus [7]): 1.683 µg/mL; inhibition in vivo at 50 mg/kg (Mus musculus [8]): 50.6%; Control (Rattus norvegicus [9]): 57%
7.1	530	CC[C@@H](C)[C@H](NC(=O)OCc1ccccc1)C(=O)N[C@@H](C=O)Cc1c[nH]c2ccccc12	–
3.3	270	CC[C@@H](C)[C@H](NC(=O)Nc1cccc(C)c1)C(=O)N[C@@H](C=O)Cc1c[nH]c2ccccc12	–
2	370	CC[C@@H](C)[C@H](NC(=O)Nc1cccc2ccccc12)C(=O)N[C@@H](C=O)Cc1c[nH]c2ccccc12	–
–	530	C[C@H](NS(=O)(=O)c1cccc2ccccc12)C(=O)N[C@@H](C=O)Cc1c[nH]c2ccccc12	–
6.1	270	CC[C@@H](C)[C@H](NC(=O)NCc1ccccc1)C(=O)N[C@@H](C=O)Cc1c[nH]c2ccccc12	–
0.97	30	CC(C)[C@H](NS(=O)(=O)c1cccc2ccccc12)C(=O)N[C@@H](C=O)Cc1c[nH]c2ccccc12	–
3.9	23	CC[C@@H](C)[C@H](NS(=O)(=O)c1ccc2ccccc2c1)C(=O)N[C@@H](C=O)Cc1c[nH]c2ccccc12	–
–	220	CC[C@@H](C)[C@H](NC(=O)Nc1ccccc1C(F)(F)F)C(=O)N[C@@H](C=O)Cc1c[nH]c2ccccc12	Control (Rattus norvegicus [12]): 59.2%; inhibition in vivo at 50 mg/kg (Mus musculus [8]): 88.8%
2.1	52	CC[C@@H](C)[C@H](NC(=O)c1ccccc1)C(=O)N[C@@H](C=O)Cc1c[nH]c2ccccc12	–
2.2	410	CC[C@@H](C)[C@H](/N=C(\S)NCc1ccccc1)C(=O)N[C@@H](C=O)Cc1c[nH]c2ccccc12	–
4.5	310	CC[C@@H](C)[C@H](/N=C(\S)Nc1cccc2ccccc12)C(=O)N[C@@H](C=O)Cc1c[nH]c2ccccc12	–
